The source made the active and inactive calls. The calls are words filed in the database; no cut-off is given here.

Test [1] relates to Staphylococcus aureus. The test can be described thus: Antimicrobial activity against Staphylococcus aureus 209p measured every 24 hrs for 5 days by two-fold serial dilution method. The test is classed as functional.
Test [2] has as its system Bacillus cereus. The test can be described thus: Antimicrobial activity against Bacillus cereus ATCC 8035 measured every 24 hrs for 5 days by two-fold serial dilution method. The test is classed as functional.
Test [3] relates to Escherichia coli. The test can be described thus: Antimicrobial activity against Escherichia coli CDC F-50 measured every 24 hrs for 5 days by two-fold serial dilution method. The test is classed as functional.
The subject of test [4] is Pseudomonas aeruginosa. As to the kind of experiment: Antimicrobial activity against Pseudomonas aeruginosa ATCC 9027 measured every 24 hrs for 5 days by two-fold serial dilution method. The test is classed as functional.
The test system of test [5] is Aspergillus niger. The test can be described thus: Antimicrobial activity against Aspergillus niger BKMF-1119 measured after 14 days by two-fold serial dilution method. It counts as functional, organism-based.
In test [6] the test system is Trichophyton mentagrophytes. As to the kind of experiment: Antimicrobial activity against Trichophyton mentagrophytes var. gypseum 1773 measured after 14 days by two-fold serial dilution method. It counts as functional.
Test [7] relates to Candida albicans. As to the kind of experiment: Antimicrobial activity against Candida albicans 855-653 measured after 14 days by two-fold serial dilution method. The test is classed as functional.
Test [8] deals with Staphylococcus aureus. As to the kind of experiment: Bactericidal activity against Staphylococcus aureus 209p measured after 4 hrs. The test is classed as functional. The method, boiled down:
(§1)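 Microbicidal (bactericidal/fungicidal) concentration, killing of microbial cells, determined per literature procedures; tests in duplicate, repeated twice.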

Test [9] relates to Bacillus cereus. The test can be described thus: Bactericidal activity against Bacillus cereus ATCC 8035 measured after 4 hrs. The test is classed as functional. The method, boiled down:
as §1

In test [10] the test system is Escherichia coli. As to the kind of experiment: Bactericidal activity against Escherichia coli CDC F-50 measured after 4 hrs. It counts as functional. Put shortly:
as §1

For test [11], the system named is Pseudomonas aeruginosa. The test can be described thus: Bactericidal activity against Pseudomonas aeruginosa ATCC 9027 measured after 4 hrs. It counts as functional. Put shortly:
as §1

In test [12] the test system is Aspergillus niger. As to the kind of experiment: Bactericidal activity against Aspergillus niger BKMF-1119 measured after 4 hrs. It counts as functional, organism-based. The method, boiled down:
as §1

Test [13] relates to Trichophyton mentagrophytes var. granulosum. As to the kind of experiment: Bactericidal activity against Trichophyton mentagrophytes var. granulosum 1773 measured after 4 hrs. It counts as functional. The method, boiled down: as §1
The test system of test [14] is Candida albicans. As to the kind of experiment: Bactericidal activity against Candida albicans 855-653 measured after 4 hrs. It counts as functional. Put shortly: as §1

For `CCOP(=O)(OCC)C(NCCC[N+](C)(C)Cc1ccccc1)c1cc(C(C)(C)C)c(O)c(C(C)(C)C)c1` (configuration not stated), the MIC was 99.5 µM in test [1]; 24.8 µM in test [2]; 199 µM in [7] (855-653, 336 h); 199 µM in [8]; 24.8 µM in test [9] (ATCC 8035, 4 h); 199 µM in test [14] (855-653, 4 h). Also, the MIC entry in test [3], in test [4], in test [5], in [6], in test [10] and in test [11] was “inactive” throughout. For the same compound, the MIC result in test [12] and in test [13] was “inactive” in each case.
Turning to `CCCCCCCC[N+](C)(C)CCNC(=O)CCc1cc(C(C)(C)C)c(O)c(C(C)(C)C)c1`, the MIC was found to be 29 µM in test [1]; 58 µM in test [2]; 29 µM in test [7] (855-653, 336 h); 29 µM in test [8]; 58 µM in test [9] (ATCC 8035, 4 h); 29 µM in test [14] (855-653, 4 h). Further, the MIC result in test [3], in test [4], in test [5], in [6], in [10] and in [11] was “inactive” throughout. Also, the MIC result in [12] and in [13] was “inactive” throughout.
For `CC[N+](C)(C)CCNC(=O)CCc1cc(C(C)(C)C)c(O)c(C(C)(C)C)c1`, the MIC result in test [1], in test [2], in test [3], in test [4], in test [5] and in test [6] was “inactive” each time. Moreover, the MIC entry in test [8], in [9], in test [10], in test [11], in test [12] and in [13] was “inactive” each time. The MIC result in test [14] is “inactive”. In test [7] (855-653, 336 h), this compound registered an MIC of 68.5 µM.
Consider `CCOP(=O)(OCC)C(NCC[N+](C)(C)CC)c1cc(C(C)(C)C)c(O)c(C(C)(C)C)c1` (configuration not stated), for which the minimal inhibitory concentration (MIC) in test [1] stood at 56.8 µM; in [2] it was 56.8 µM; in test [8], 56.8 µM; in [9] (ATCC 8035, 4 h), 56.8 µM. The MIC entry in test [3], in test [4], in test [5], in [6], in test [7] and in test [10] was “inactive” in each case. The MIC entry in test [11], in test [12], in test [13] and in test [14] was “inactive” each time.
Take `CC[N+](C)(C)CCCNC(=O)CCc1cc(C(C)(C)C)c(O)c(C(C)(C)C)c1`: the MIC result in test [1], in test [2], in [3], in test [4], in test [5] and in test [6] was “inactive” each time. In addition, the MIC result in test [8], in test [9], in test [10], in test [11], in test [12] and in test [13] was “inactive” each time. Besides, the MIC in test [7] (855-653, 336 h) stood at 265 µM; in test [14] (855-653, 4 h), 265 µM.
As for `CCCCCCCCCCCCCCCC[N+](C)(C)CCCNC(=O)CCc1cc(C(C)(C)C)c(O)c(C(C)(C)C)c1`, the minimal inhibitory concentration (MIC) came out at 47 µM in test [1]; 375 µM in test [2]; 187 µM in test [7] (855-653, 336 h); 375 µM in test [9] (ATCC 8035, 4 h); 375 µM in test [14] (855-653, 4 h). In addition, the MIC result in [3], in test [4], in test [5], in test [6], in test [8] and in test [10] was “inactive” throughout. Besides, the MIC entry in test [11], in [12] and in test [13] was “inactive” each time.
Consider `CCOP(=O)(OCC)C(NCC[N+](C)(C)Cc1ccccc1)c1cc(C(C)(C)C)c(O)c(C(C)(C)C)c1` (configuration not stated), for which the MIC came to 51 µM in test [1]; 6.4 µM in [2]; 177 µM in test [7] (855-653, 336 h); 407 µM in test [8]; 102 µM in test [9] (ATCC 8035, 4 h); 177 µM in test [14] (855-653, 4 h). Besides, the MIC entry in test [3], in test [4], in [5], in test [6], in test [10] and in test [11] was “inactive” each time. Moreover, the MIC result in [12] and in test [13] was “inactive” throughout.
`CCCCCCCCCC[N+](C)(C)CCCNC(=O)CCc1cc(C(C)(C)C)c(O)c(C(C)(C)C)c1`: the MIC in test [1] was found to be 1.5 µM; in test [2] it was 6.7 µM; in test [3] it was 26.8 µM; in [4] it was 26.8 µM; in test [7] (855-653, 336 h), 0.9 µM; in test [8] it was 3.3 µM. The minimal inhibitory concentration (MIC) came to 107 µM in test [9] (ATCC 8035, 4 h); 53.6 µM in test [10] (CDC F-50, 4 h); 26.8 µM in test [11] (ATCC 9027, 4 h); 0.9 µM in test [14] (855-653, 4 h). The MIC entry in test [5], in test [6], in test [12] and in test [13] was “inactive” in each case.
On to `CCCCCCCC[N+](C)(C)CCCNC(=O)CCc1cc(C(C)(C)C)c(O)c(C(C)(C)C)c1`, for which the minimal inhibitory concentration (MIC) was 28 µM in test [1]; 28.1 µM in test [2]; 28 µM in test [7] (855-653, 336 h); 28 µM in test [8]; 28.1 µM in test [9] (ATCC 8035, 4 h); 56.3 µM in test [14] (855-653, 4 h). In addition, the MIC entry in test [3], in test [4], in [5], in test [6], in test [10] and in [11] was “inactive” in each case. The MIC result in [12] and in [13] was “inactive” throughout.
For `CC[N+](C)(C)CCCNC(c1cc(C(C)(C)C)c(O)c(C(C)(C)C)c1)P(=O)(OC(C)C)OC(C)C` (configuration not stated), the MIC in test [1] was 105 µM; in test [2], 105 µM; in test [7] (855-653, 336 h) it was 422 µM; in test [8], 105 µM; in test [9] (ATCC 8035, 4 h), 421 µM; in test [14] (855-653, 4 h), 422 µM. Moreover, the MIC result in [3], in test [4], in test [5], in test [6], in test [10] and in test [11] was “inactive” each time. The MIC entry in [12] and in [13] was “inactive” in each case.
For `CCCCCCCCCCCC[N+](C)(C)CCCNC(c1cc(C(C)(C)C)c(O)c(C(C)(C)C)c1)P(=O)(OCC)OCC` (configuration not stated), the MIC amounted to 22 µM in test [1]; 177 µM in test [2]; 44.3 µM in [7] (855-653, 336 h); 22 µM in test [8]; 177 µM in [9] (ATCC 8035, 4 h); 44.3 µM in [14] (855-653, 4 h). The MIC entry in test [3], in [4], in test [5], in test [6], in test [10] and in test [11] was “inactive” throughout. Also, the MIC entry in test [12] and in [13] was “inactive” throughout.
In the case of `CC(C)OP(=O)(OC(C)C)C(NCCC[N+](C)(C)Cc1ccccc1)c1cc(C(C)(C)C)c(O)c(C(C)(C)C)c1` (configuration not stated), the minimum inhibitory concentration (MIC) in test [1] was found to be 95.3 µM; in [2], 95.3 µM; in [8], 95.3 µM; in test [9] (ATCC 8035, 4 h), 95.3 µM. Besides, the MIC entry in [3], in test [4], in test [5], in test [6], in [7] and in test [10] was “inactive” in each case. Further, the MIC result in test [11], in [12], in [13] and in test [14] was “inactive” each time.
With `CCCCCCCCCCCC[N+](C)(C)CCCNC(=O)CCc1cc(C(C)(C)C)c(O)c(C(C)(C)C)c1`, the MIC came out at 102 µM in test [1]; 206 µM in [2]; 102 µM in [8]; 206 µM in [9] (ATCC 8035, 4 h). For the same compound, the MIC entry in test [3], in test [4], in [5], in [6], in test [7] and in test [10] was “inactive” throughout. In addition, the MIC entry in test [11], in test [12], in test [13] and in test [14] was “inactive” each time.

Source of the values: ChEMBL document CHEMBL4368886, “Design, synthesis, and biological activity of novel ammonium salts containing sterically hindered phenolic fragment and phosphoryl group” (Medchemcomm, 2018).
